The full list was thinned out, with hits kept by preference.
H9c2 protect – protects H9c2 cardiomyocytes from peroxide injury. H2O2 injury protection, ATPLite, 2 h. protection from H2O2 cell death, % at 20 µM. hit rate 0.63% among 360,000. AID 588492;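 active = compounds giving at least 50% protection of heart cells from peroxide-induced death in the single-dose screen, raw or plate-pattern-corrected value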
hiPSC survival – enhancers of human iPSC single-cell survival. hiPSC single-cell survival, ATPlite luminescence; 100% = ROCK inhibitor wells, 0% = DMSO. survival enhancement, % at 20 µM. hit rate 0.044% among 360,000; in the data active = survival enhancement above about 18%;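 note: cells exposed to compounds for 16 hours before the ATP read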
CHOP inhibitor – blocks CHOP induction under ER stress. CHO-K1 CHOP-promoter luciferase, tunicamycin-induced, 15-18 h. AID 2732. hit rate 3.8% among 220,000. inhibition, % at 10 µM;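 active = compounds that reduced the stress-induced luciferase reporter signal by more than about 70% of percent inhibition, limit read from the data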
UPR XBP1 act – activators of adaptive arm of unfolded protein response (XBP1) | CHO-XBP1 luciferase reporter, IRE1-XBP1 UPR activation, luminescence; percent of tunicamycin response, DMSO as zero | activation, % at 20 µM | hit rate 0.33% among 330,000 | AID 463104;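 active = versus positive control, 20 µM dose yields 30% or more activation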
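Material: CHO cell line with stable XBP1 luciferase reporter; schedule: 16-18 h cell attachment at 37 °C, then 6 h compound exposure; signal: glow luminescence from Steady-Glo reagent; medium: serum-containing F12 medium, 10% FBS; benchmarks: tunicamycin 10 µg/mL and vehicle-only wells; read-out: percent activation relative to tunicamycin reference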
UPR CHOP act – apoptotic UPR (CHOP) activation | CHO-CHOP luciferase reporter, luminescence; percent of tunicamycin response over DMSO baseline | activation, % at 10 µM | hit rate 0.34% among 330,000;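 active = at 10 µM dose, activation of 40% or more, normalized to positive control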
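System: CHO-CHOP luciferase reporter cell line | Buffer or medium: F12 medium containing 10% fetal bovine serum | Doses: One dose, 10 µM in 0.5% DMSO | Times: 6 h compound exposure at 37 °C after overnight seeding | Signal: Luciferase luminescence | Read-out: % activation vs tunicamycin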
A number is an active result; . = inactive; / = no result given.

SMILES | H9c2 protect | hiPSC survival | CHOP inhibitor | UPR XBP1 act | UPR CHOP act
Cc1ccc2nc(C(Cl)(Cl)Cl)nc(N/N=C/c3ccncc3)c2c1 | . | . | 72.1 | . | .
COc1ccc(NC(C)=O)cc1NC(C)C(=O)Nc1ccc(S(=O)(=O)N2CCCCC2)cc1 (stereo not given) | . | . | / | . | .
CC(C)(C)OC(=O)N1CCC[C@H]1c1nnc(SCC(=O)Nc2cccc(Cl)c2)o1 | . | . | . | . | .
COc1ccc(Nc2nc(OC)nc(OC)n2)cc1 | . | . | / | . | .
O=C(CC1SC(=O)N(Cc2cccc3ccccc23)C1=O)Nc1nccs1 (stereo not given) | . | . | 72.9 | . | .
Cn1nc(C(F)(F)F)c(/C=N/OC(=O)c2ccccc2Cl)c1SCc1ccc(Cl)cc1 | . | . | . | . | .
O=c1[nH]c(C2CCCN(S(=O)(=O)c3ccc(F)cc3)C2)nc2c1nnn2Cc1ccccc1 (stereo not given) | . | . | 90.2 | . | .
NC(=O)C1=C(c2ccccc2)c2ccccc2C1=O | 55 | . | / | / | /
CSc1nsc(SC)c1C(=O)N1CCN(S(=O)(=O)c2ccc(C)cc2)C1C (stereo not given) | . | . | . | . | .
CCOc1ccc(-c2nc(N)ncc2-c2ccccc2)c(O)c1 | . | . | 91 | . | .
c1ccc(NCCC2OCC3(CO2)COC(CCNc2ccccc2)OC3)cc1 (stereo not given) | . | . | / | / | /
CCOC(=O)c1c(NC(=S)NC)sc2c1CC(C)(C)SC2 | . | . | 95.5 | . | .
CCc1cc(C(=O)N/N=C/c2ccc(O)cc2O)c2ccccc2n1 | 53.0 | . | / | . | .
N#C/C(=C(/O)CN1CCN(c2ccccc2F)CC1)c1nc(-c2ccc(Cl)cc2)cs1 | . | . | 82.5 | . | .
O=C(CCCN1C(=O)S/C(=C\c2ccccc2)C1=O)NNC(=O)c1ccccc1O | . | . | 95 | . | .
CCCCOC(=O)Cn1c(=O)n(CC(=O)OCCCC)c2ccccc21 | . | . | . | . | .
CC(C)(C)C1CCC(OC(=O)c2cncc(Br)c2)CC1 (stereo not given) | . | . | . | . | .
O=C(CSc1nc2[nH]ncc2c(=O)n1-c1ccccc1)c1ccc2c(c1)OCCO2 | 46 | . | . | . | .
CC(C)c1nc(SCC(=O)N2CCN(c3ccccc3)CC2)c2c(=O)n(C)c(=O)n(C)c2n1 | . | . | 70 | . | .
CCCCn1c(N)c(N(CC)C(=O)COc2ccc(C#N)cc2)c(=O)[nH]c1=O | . | . | / | . | .
O=S(=O)(NCC(c1ccccc1)N1CCC(O)CC1)c1ccc(Cl)cc1 (stereo not given) | . | . | / | . | .
CCOC(=O)Cc1ccc(NCc2ccc(Cl)cc2)cc1 | . | . | 78.3 | . | .
CCCC(=O)Nc1c(C(=O)OCC)[nH]c2ccccc12 | . | . | . | . | .
CN(C(=O)COC(=O)c1c2c(nc3ccccc13)/C(=C/c1cccc([N+](=O)[O-])c1)CCC2)C1CCS(=O)(=O)C1 (stereo not given) | . | . | . | . | .
COc1cc(NC(=O)c2cc([N+](=O)[O-])ccc2NC(=O)CN2CCN(c3ccccn3)CC2)cc(OC)c1 | 54.7 | . | / | . | .
SMILES | H9c2 protect | hiPSC survival | CHOP inhibitor | UPR XBP1 act | UPR CHOP act
CC(C)OC(=O)CC(=O)CSc1nc2c(cc1C#N)CCCC2 | . | . | 80.1 | . | .
CCc1nc2c(OCCOc3ccc(F)cc3)cccn2c1N(C)C(=O)c1ccco1 | . | . | / | / | /
CC(C)Nc1nc(Oc2cccc(Cl)c2Cl)cc(C(F)(F)F)n1 | . | . | 75 | . | .
Cc1nc(N(C)C)c2sc(=S)n(C)c2n1 | . | . | . | . | .
COc1ccc(N=Cc2nc(-c3ccccc3)oc2OC(C)=O)cc1 | . | . | . | . | .
COc1ccccc1NC(=O)CSc1ccc2nnc(-c3ccncc3)n2n1 | . | . | . | . | .
N/C(=N\NS(=O)(=O)c1ccccc1)c1ccccn1 | 51 | . | / | . | .
CN(C)N(Cc1ccccc1)C(=O)C(O)(c1ccccc1)c1ccccc1 | 60.1 | . | / | . | .
